{"source": "ChEMBL document CHEMBL5038583", "about": "“Highly Potent and Selective Butyrylcholinesterase Inhibitors for Cognitive Improvement and Neuroprotection” (J Med Chem, 2021)", "key": {"[1]": {"assay": "MRT (0 to infinity) in overnight fasted Sprague-Dawley rat at 10 mg/kg, po measured upto 1440 mins by LC/MS/MS analysis", "format": "ADME, organism-based", "details": "in vivo", "how_it_was_run": "(§1)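 Male SD rats (180−220 g), n = 8 per route, fasted overnight with water available. Single 10 mg/kg dose p.o. or i.v. in DMSO/PEG400/saline (10:80:10). Retro-orbital blood taken into heparinized tubes at 1–1440 min. Plasma precipitated with methanol containing theophylline internal standard, then LC/MS/MS against a blank-plasma standard curve. Parameters from noncompartmental extravascular analysis; mean ± SD.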"}, "PC-12": {"tested_on": "PC-12", "assay": "Cytotoxicity against rat PC-12 cells assessed as reduction in cell viability incubated for 24 hrs by MTT assay", "format": "functional, cell-based", "details": "PC-12, 24 h", "how_it_was_run": "(§2)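 Cells seeded at 1 × 10⁴/well in DMEM with 10% FBS and left overnight, then given compound (DMSO stock diluted in DMEM) for 24 h at 37 °C. MTT added for 4 h, formazan dissolved in DMSO, absorbance read at 492 nm. Viability taken as OD treated/OD DMEM × 100%; IC50 from three independent experiments, mean SD.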"}, "Mus musculus [2]": {"tested_on": "Mus musculus", "assay": "Antialzheimer activity in ICR mouse assessed as reduction in scopolamine-induced cognitive impairment at 30 mg/kg, ig administered for 10 consecutive days by Morris water maze test", "format": "functional, organism-based", "details": "time 10.0 day", "how_it_was_run": "(§3)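 Male ICR mice (8−10 weeks, 18−20 g), n = 8 per group. Compound at 15 or 30 mg/kg intragastric in DMSO/saline (10:90), given 30 min before scopolamine 3 mg/kg i.p., for 10 consecutive days; tacrine 15 mg/kg as reference. Morris water maze: 5 days of training, probe trial on day 6 with platform removed. Escape latency and trajectory recorded; mean ± SD.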"}, "[3]": {"assay": "Effective permeability of the compound in pH 7.4 PBS/EtOH (70:30) at 100 ug/ml incubated for 18 hrs by PAMPA-BBB assay", "format": "ADME", "details": "dose 100 µg/ml, read-out: Peff", "how_it_was_run": "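PAMPA-BBB with porcine brain lipid in dodecane (20 mg/mL) on PVDF filter. Donor holds compound at 100 μg/mL final (from 5 mg/mL DMSO stock) in PBS pH 7.4/EtOH 70:30; acceptor holds the same buffer. Incubated 18 h at 25 °C; donor and acceptor concentrations by UV at five wavelengths. Four wells, at least three runs, nine permeability standards; mean ± SD.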"}, "[4]": {"assay": "Half life in overnight fasted Sprague-Dawley rat at 10 mg/kg, iv measured upto 1440 mins by LC/MS/MS analysis", "format": "ADME, organism-based", "details": "in vivo", "how_it_was_run": "as §1"}, "HepG2": {"tested_on": "HepG2", "assay": "Cytotoxicity against human HepG2 cells assessed as reduction in cell viability incubated for 24 hrs by MTT assay", "format": "functional, cell-based", "details": "HepG2, 24 h", "how_it_was_run": "as §2"}, "[5]": {"assay": "AUC (0 to t) in ICR mouse plasma at 10 mg/kg, po measured upto 240 mins", "format": "ADME, organism-based", "design": "route oral, dose 10 mg/kg, time <=240", "how_it_was_run": "(§4)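 ICR mice given 10 mg/kg orally in 5% DMSO/40% PEG400/55% saline (1 mg/mL). Blood (retro-orbital) and brain collected at 30, 60, 120 and 240 min. Brain homogenized in 2 volumes PBS, extracted with ethyl acetate, dried and reconstituted in mobile phase. Plasma processed as in the rat study; LC/MS/MS. Brain/plasma ratios from exposures, AUC(B) vs AUC(P).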"}, "[6]": {"assay": "Cmax in overnight fasted Sprague-Dawley rat at 10 mg/kg, po measured upto 1440 mins by LC/MS/MS analysis", "format": "ADME, organism-based", "design": "route oral, dose 10 mg/kg, time <=1440", "details": "in vivo", "how_it_was_run": "as §1"}, "[7]": {"assay": "Ratio of drug concentration in brain to plasma of ICR mouse at 10 mg/kg, po measured after 0.5 hrs", "format": "ADME, organism-based", "how_it_was_run": "as §4"}, "[8]": {"assay": "Ratio of AUC in brain to plasma of ICR mouse at 10 mg/kg, po measured upto 240 mins", "format": "ADME, organism-based", "details": "read-out: Ratio AUC", "how_it_was_run": "as §4"}, "Mus musculus [9]": {"tested_on": "Mus musculus", "assay": "Anti-alzheimer activity in scopolamine-induced ICR mouse model of cognitive impairment assessed as simplification of trajectories at 30 mg/kg, ig administered for 10 consecutive days by Morris water maze test", "format": "functional, organism-based", "how_it_was_run": "as §3"}, "[10]": {"assay": "Tmax in overnight fasted Sprague-Dawley rat at 10 mg/kg, iv measured upto 1440 mins by LC/MS/MS analysis", "format": "ADME, organism-based", "details": "in vivo", "how_it_was_run": "as §1"}, "[11]": {"assay": "MRT (0 to infinity) in overnight fasted Sprague-Dawley rat at 10 mg/kg, iv measured upto 1440 mins by LC/MS/MS analysis", "format": "ADME, organism-based", "details": "in vivo", "how_it_was_run": "as §1"}, "Mus musculus [12]": {"tested_on": "Mus musculus", "assay": "Antialzheimer activity in scopolamine-induced ICR mouse model of cognitive impairment assessed as reduction in escape latency at 30 mg/kg, ig administered for 10 consecutive days by Morris water maze test", "format": "functional, organism-based", "how_it_was_run": "as §3"}, "L02": {"tested_on": "L02", "assay": "Cytotoxicity against human L02 cells assessed as survival rate at 100 uM incubated for 24 hrs by MTT assay", "format": "functional", "how_it_was_run": "as §2"}, "[13]": {"assay": "Metabolic stability in human liver microsomes assessed as half life at 1 uM measured upto 45 mins in presence of NADPH by LC/MS/MS analysis", "format": "ADME, Microsome", "how_it_was_run": "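Human liver microsomes 0.5 mg/mL, compound 1 μM final, NADPH 2 mM, at 37 °C. Reactions stopped at 0, 5, 15, 30 and 45 min with acetonitrile containing imipramine internal standard. LC/MS/MS quantitation relative to 0 min; initial rates used for t1/2 and intrinsic clearance; ketanserin as assay control. Mean of two independent experiments.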"}, "[14]": {"assay": "AUC (0 to infinity) in overnight fasted Sprague-Dawley rat at 10 mg/kg, po measured upto 1440 mins by LC/MS/MS analysis", "format": "ADME, organism-based", "design": "route oral, dose 10 mg/kg, time <=1440", "details": "in vivo", "how_it_was_run": "as §1"}, "[15]": {"assay": "Ratio of Cmax in brain to plasma of ICR mouse at 10 mg/kg, po measured upto 240 mins", "format": "ADME, organism-based", "how_it_was_run": "as §4"}, "[16]": {"assay": "AUC (0 to t) in overnight fasted Sprague-Dawley rat at 10 mg/kg, iv measured upto 1440 mins by LC/MS/MS analysis", "format": "ADME, organism-based", "design": "route intravenous, dose 10 mg/kg, time <=1440", "details": "in vivo, 24 h", "how_it_was_run": "as §1"}, "Cholinesterase [17]": {"target": "Cholinesterase (Equus caballus, UniProt P81908)", "sequence (P81908 whole entry)": "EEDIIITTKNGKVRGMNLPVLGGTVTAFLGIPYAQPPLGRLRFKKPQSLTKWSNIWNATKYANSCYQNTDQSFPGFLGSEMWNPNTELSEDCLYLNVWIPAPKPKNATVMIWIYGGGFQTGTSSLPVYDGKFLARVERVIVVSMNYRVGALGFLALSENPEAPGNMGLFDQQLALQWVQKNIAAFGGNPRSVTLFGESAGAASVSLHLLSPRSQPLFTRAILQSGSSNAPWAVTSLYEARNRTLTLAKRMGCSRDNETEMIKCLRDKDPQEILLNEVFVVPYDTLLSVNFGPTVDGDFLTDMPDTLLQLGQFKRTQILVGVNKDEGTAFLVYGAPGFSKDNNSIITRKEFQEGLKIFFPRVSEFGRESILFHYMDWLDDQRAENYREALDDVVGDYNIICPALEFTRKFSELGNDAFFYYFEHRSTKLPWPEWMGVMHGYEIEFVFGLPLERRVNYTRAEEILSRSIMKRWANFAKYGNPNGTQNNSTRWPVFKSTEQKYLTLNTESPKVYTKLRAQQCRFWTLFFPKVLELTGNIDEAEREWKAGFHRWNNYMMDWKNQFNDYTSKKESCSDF", "assay": "Inhibition of equine serum BChE using butyrylthiocholine iodide as substrate preincubated for 5 mins followed by substrate addition and measured after 2 mins by DTNB-reagent based Ellman's method"}, "Cholinesterase [18]": {"target": "Cholinesterase (Homo sapiens, UniProt P06276)", "sequence (P06276 whole entry)": "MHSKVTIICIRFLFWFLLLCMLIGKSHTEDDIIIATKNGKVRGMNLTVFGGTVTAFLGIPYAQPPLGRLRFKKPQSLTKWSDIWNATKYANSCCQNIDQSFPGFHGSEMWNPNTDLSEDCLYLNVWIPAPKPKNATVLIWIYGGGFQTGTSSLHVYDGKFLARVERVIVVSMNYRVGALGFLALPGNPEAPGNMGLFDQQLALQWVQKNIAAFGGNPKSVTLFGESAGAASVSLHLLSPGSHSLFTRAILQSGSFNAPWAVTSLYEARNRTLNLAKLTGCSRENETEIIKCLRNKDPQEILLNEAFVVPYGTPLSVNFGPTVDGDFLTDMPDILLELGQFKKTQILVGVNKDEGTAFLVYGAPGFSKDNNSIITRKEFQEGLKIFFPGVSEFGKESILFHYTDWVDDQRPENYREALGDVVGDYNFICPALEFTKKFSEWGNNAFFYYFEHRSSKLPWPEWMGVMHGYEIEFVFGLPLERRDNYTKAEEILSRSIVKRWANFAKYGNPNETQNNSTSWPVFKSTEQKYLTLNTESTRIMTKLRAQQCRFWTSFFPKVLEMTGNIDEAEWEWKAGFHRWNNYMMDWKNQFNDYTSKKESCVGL", "assay": "Inhibition of human serum BChE using butyrylthiocholine iodide as substrate preincubated for 20 mins followed by substrate addition and measured after 2 mins by DTNB-reagent based Ellman's method", "how_it_was_run": "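hBChE at 0.015 units/mL with DTNB in phosphate buffer pH 8.0, preincubated 20 min at room temperature with at least six concentrations (10⁻⁴−10⁻⁹). Butyrylthiocholine iodide (0.075 M solution) added; A412 read after 2 min at 25 °C. IC50 from % activity vs log concentration; triplicates in at least three runs.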"}, "[19]": {"assay": "Acute toxicity in ICR mouse assessed as animal death at […]", "details": "in vivo, po, 1000 mg/kg, 336 h"}, "[20]": {"assay": "AUC (0 to t) in overnight fasted Sprague-Dawley rat at 10 mg/kg, po measured upto 1440 mins by LC/MS/MS analysis", "format": "ADME, organism-based", "design": "route oral, dose 10 mg/kg, time <=1440", "details": "in vivo", "how_it_was_run": "as §1"}, "[21]": {"assay": "Acute toxicity in ICR mouse assessed as abnormal behaviour at 1 g/kg, ig administered […]", "details": "in vivo, po, 1000 mg/kg", "how_it_was_run": "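Single dose of 1 g/kg given intragastrically on day 1 to overnight-fasted mice (15−18 g), suspended in 5% DMSO, 40% PEG 400, 55% saline. Male and female groups (n = 9), with vehicle controls. Death, daily behaviour and body mass followed over the next 2 weeks.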"}}, "note": "Calls of active or inactive are those of the source. The rule behind the calls is not given here."}
{"smiles": "Nc1nonc1-c1nc2ccccc2n1CC(=O)Nc1cnc2ccccc2c1", "values": [{"measurement": "MRT inf", "setting": "[1]", "result": 11.6, "unit": "h"}, {"measurement": "IC50", "setting": "PC-12", "result": 33.5, "unit": "µM"}, {"measurement": "Activity", "setting": "Mus musculus [2]", "result": "Active"}, {"measurement": "Papp at 18 h, 100 ug/ml", "setting": "[3]", "result": 4.45, "unit": "×10⁻⁶ cm/s"}, {"measurement": "half-life", "setting": "[4]", "result": 8.87, "unit": "h"}, {"measurement": "IC50", "setting": "HepG2", "result": 84.3, "unit": "µM"}, {"measurement": "AUC(0-t) at 4 h", "setting": "[5]", "result": 94.7, "unit": "ng·h/mL"}, {"measurement": "Cmax", "setting": "[6]", "result": 44.7, "unit": "ng/mL"}, {"measurement": "Kp at 0.5 h", "setting": "[7]", "result": 1.54}, {"measurement": "Kp at 4 h", "setting": "[8]", "result": 0.36}, {"measurement": "Activity", "setting": "Mus musculus [9]", "result": "Active"}, {"measurement": "Tmax", "setting": "[10]", "result": 1.02, "unit": "min"}, {"measurement": "MRT inf", "setting": "[11]", "result": 14.1, "unit": "h"}, {"measurement": "Activity", "setting": "Mus musculus [12]", "result": "Active"}, {"measurement": "Activity", "setting": "L02", "result": 70.64, "unit": "%"}, {"measurement": "half-life at 1 µM", "setting": "[13]", "result": 2.65, "unit": "h"}, {"measurement": "AUC(0-inf)", "setting": "[14]", "result": 662, "unit": "ng·h/mL"}, {"measurement": "Kp at 4 h", "setting": "[15]", "result": 0.24}, {"measurement": "AUCt", "setting": "[16]", "result": 859.64, "unit": "ng·h/mL"}, {"measurement": "IC50", "setting": "Cholinesterase [17]", "result": 0.02, "unit": "µM"}, {"measurement": "IC50", "setting": "Cholinesterase [18]", "result": 0.016, "unit": "µM"}, {"measurement": "Activity", "setting": "[19]", "result": "Non-Toxic"}, {"measurement": "AUC(0-t) at 24 h", "setting": "[20]", "result": 628, "unit": "ng·h/mL"}, {"measurement": "Activity", "setting": "[21]", "result": "Non-Toxic"}]}
